According to ChEMBL document CHEMBL1128739, “Structure-activity relationships in the 8-amino-6,7,8,9-tetrahydro-3H-benz[e]indole ring system. 2. Effects of 8-amino nitrogen substitution on serotonin receptor binding and pharmacology” (J Med Chem, 1995):
The source made the active and inactive calls. The calls are words filed in the database; no cut-off is given here.

Columns and labels:
D(2) dopamine receptor [1] = biological target: T1, D(2) dopamine receptor (Rattus norvegicus, UniProt P61169); assay: In vitro binding affinity against cloned mammalian Dopamine receptor D2 expressed in CHO cells using [3H]U-86170 as radioligand; type: cell-based; conditions: read-out: Ki
Procedure, shortened: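 Membranes from CHO cells (20-60 μg protein) in 20 mM HEPES, 10 mM MgSO4, pH 7.4. Nonspecific binding defined with excess haloperidol. 11 concentrations, each in duplicate. Incubated 1 h at room temperature, then filtered and counted. IC50 from a one-site competition fit, converted to Ki by Cheng-Prusoff.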

Rattus norvegicus [2] = assay: The compound was tested in vivo for biochemical effect against the changes in different brain area levels of DOPA in reserpinized rat hemispheres (mainly cortex)at dose 12.5 uM/kg; Inactive; type: functional, organism-based
Rattus norvegicus [3] = assay: In vivo changes in different brain area levels of 5-HTP in reserpinized rat corpus striatum.; type: functional
Procedure, shortened: (§1)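 Male Sprague-Dawley rats (200-300 g) pretreated with reserpine 5 mg/kg sc 18 h before. Injection volume 5 mL/kg at neutral pH. Brain-region 5-HTP measured by HPLC with electrochemical detection. Dose-response curves used four to six doses, n = 4.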

D(3) dopamine receptor = D(3) dopamine receptor (Rattus norvegicus, UniProt P19020); assay: In vitro binding affinity against cloned mammalian Dopamine receptor D3 expressed in CHO cells by, using [3H]-spiperone as radioligand; type: cell-based; conditions: read-out: Ki
Rattus norvegicus [4] = assay: In vivo for biochemical effect against brain area levels of 5-HTP in reserpinized rat hemispheres (mainly cortex).; type: functional
Procedure, shortened: (§2)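 Male Sprague-Dawley rats (200-300 g) pretreated with reserpine 5 mg/kg sc 18 h before. Injection volume 5 mL/kg, test solutions at neutral pH. DOPA and 5-HTP in limbic system, striatum and hemispheres measured by HPLC with electrochemical detection. Dose-response curves from four to six dose levels (n = 4) per brain area.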

Rattus norvegicus [5] = assay: The compound was tested in vivo for biochemical effect against the changes in different brain area levels of DOPA in reserpinized rat limbic system at dose 12.5 uM/kg; Inactive; type: functional, organism-based
Rattus norvegicus [6] = assay: The compound was tested in vivo for biochemical effect against the changes in different brain area levels of DOPA in reserpinized rat corpus striatum at dose 12.5 uM/kg; Inactive; type: functional, organism-based; procedure, shortened: as §2
Rattus norvegicus [7] = assay: In vivo changes in different brain area levels of 5-HTP in reserpinized rat limbic system.; type: functional; procedure, shortened: as §1
[8] = biological target: 5-hydroxytryptamine receptor 1D (Homo sapiens, UniProt P28221); assay: In vitro binding affinity against cloned mammalian 5-hydroxytryptamine 1D receptor alpha expressed in CHO cells, by using [3H]5-HT as radioligand; type: cell-based
Procedure, shortened: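 Competition binding on CHO-cell membranes (20-60 μg protein) in 50 mM Tris, 5 mM MgCl2, 0.1% ascorbic acid, pH 7.4. Nonspecific binding defined with excess serotonin. 11 drug concentrations, each in duplicate. Incubated 1 h at room temperature, protected from light, then filtered and scintillation counted. IC50 taken from a one-site fit; Ki by Cheng-Prusoff.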

[9] = biological target: T2, 5-hydroxytryptamine receptor 1B (Homo sapiens, UniProt P28222); assay: In vitro binding affinity against cloned mammalian 5-hydroxytryptamine 1D receptor beta expressed in CHO cells, by using [3H]5-HT as radioligand; type: cell-based
Procedure, shortened: (§3)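 Membranes from CHO cells stably expressing the cloned receptor, made by mechanical disruption in ice-cold Tris/EDTA/EGTA pH 7.4 and differential centrifugation. [3H]serotonin at 1.7 nM in 50 mM Tris, 5 mM MgCl2, 0.1% ascorbic acid, pH 7.4. 11 drug concentrations in duplicate, 1 h at room temperature protected from light, then filtration. Excess serotonin defines nonspecific binding. One-site IC50 fit, Ki by Cheng-Prusoff.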

Rattus norvegicus [10] = assay: The compound was tested in vivo for biochemical effect against the changes in different brain area levels of DOPA in reserpinized rat limbic system; type: functional
Procedure, shortened: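 Rats (male Sprague-Dawley, 200-300 g) received reserpine 5 mg/kg sc 18 h before. Injections 5 mL/kg at neutral pH. DOPA accumulation measured by HPLC with electrochemical detection as an index of DA or NE synthesis rate. Four to six dose levels, n = 4. ED50 from a sigmoidal fit.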

D(2) dopamine receptor [11] = biological target: T1, D(2) dopamine receptor; assay: Binding affinity rat Dopamine receptor D2 expressed in CHO-K1 cells by [3H]U-86170 displacement.; type: cell-based
Rattus norvegicus [12] = assay: The compound was tested in vivo for biochemical effect against the changes in different brain area levels of DOPA in reserpinized rat corpus striatum; type: functional; procedure, shortened: as §2
Rattus norvegicus [13] = assay: The compound was tested in vivo for biochemical effect against the changes in different brain area levels of DOPA in reserpinized rat hemispheres (mainly cortex)at dose 50 uM/kg; inactive; type: functional, organism-based
Rattus norvegicus [14] = assay: The compound was tested in vivo for biochemical effect against the changes in different brain area levels of DOPA in reserpinized rat hemispheres (mainly cortex)at dose 3.1 uM/kg; inactive; type: functional, organism-based
Rattus norvegicus [15] = assay: The compound was tested in vivo for biochemical effect against the changes in different brain area levels of DOPA in reserpinized rat corpus striatum at dose 50 uM/kg; inactive; type: functional, organism-based
Rattus norvegicus [16] = assay: The compound was tested in vivo for biochemical effect against the changes in different brain area levels of DOPA in reserpinized rat limbic system at dose 50 uM/kg; inactive; type: functional, organism-based
Rattus norvegicus [17] = assay: The compound was tested in vivo for biochemical effect against the changes in different brain area levels of 5-HTP in reserpinized rat hemispheres (mainly cortex)at dose 3.1 uM/kg; inactive; type: functional, organism-based
Rattus norvegicus [18] = assay: The compound was tested in vivo for biochemical effect against the changes in different brain area levels of DOPA in reserpinized rat corpus striatum at dose 12.5 umol/kg; Partial effect; type: functional, organism-based
Rattus norvegicus [19] = assay: The compound was tested in vivo for biochemical effect against the changes in different brain area levels of DOPA in reserpinized rat hemispheres (mainly cortex)at doest 12.5 umol/kg; Inactive; type: functional, organism-based
Rattus norvegicus [20] = assay: The compound was tested in vivo for biochemical effect against the changes in different brain area levels of DOPA in reserpinized rat limbic system at dose 12.5 umol/kg; Partial effect; type: functional, organism-based
[21] = biological target: T2, 5-hydroxytryptamine receptor 1B; assay: The compound was tested in vitro for binding affinity against cloned mammalian 5-hydroxytryptamine 1D receptor beta expressed in CHO cells, by using [3H]5-HT as radioligand; type: cell-based; set-up: concentration or dose not given beside the values; conditions: concentration not given here; procedure, shortened: as §3
Rattus norvegicus [22] = assay: The compound was tested in vivo for biochemical effect against the changes in different brain area levels of DOPA in reserpinized rat hemispheres (mainly cortex); inactive at dose 50 uM/kg; Inactive; type: functional, organism-based
[23] = biological target: D(3) dopamine receptor (Rattus norvegicus) (UniProt P19020); assay: The compound was tested in vitro for binding affinity against cloned mammalian Dopamine receptor D3 expressed in CHO cells by, using [3H]spiperone as radioligand; inactive at 10E-6 M; type: cell-based
Rattus norvegicus [24] = assay: The compound was tested in vivo for biochemical effect against the changes in different brain area levels of 5-HTP in reserpinized rat limbic system at dose 3.1 uM/kg; Inactive; type: functional, organism-based
Rattus norvegicus [25] = assay: The compound was tested in vivo for biochemical effect against the changes in different brain area levels of DOPA in reserpinized rat limbic system at dose 3.1 uM/kg; Inactive; type: functional, organism-based; procedure, shortened: as §2
Rattus norvegicus [26] = assay: The compound was tested in vivo for biochemical effect against the changes in different brain area levels of DOPA in reserpinized rat hemispheres (mainly cortex)at dose 3.1 uM/kg; Inactive; type: functional, organism-based; procedure, shortened: as §2
Rattus norvegicus [27] = assay: The compound was tested in vivo for biochemical effect against the changes in different brain area levels of DOPA in reserpinized rat corpus striatum at dose 3.1 uM/kg; Inactive; type: functional, organism-based; procedure, shortened: as §2
Rattus norvegicus [28] = assay: The compound was tested in vivo for biochemical effect against the changes in different brain area levels of 5-HTP in reserpinized rat hemispheres (mainly cortex)at dose 3.1 uM/kg; Inactive; type: functional, organism-based
Rattus norvegicus [29] = assay: The compound was tested in vivo for biochemical effect against the changes in different brain area levels of 5-HTP in reserpinized rat corpus striatum at dose 3.1 uM/kg; Inactive; type: functional, organism-based
Rattus norvegicus [30] = assay: The compound was tested in vivo for biochemical effect against the changes in different brain area levels of 5-HTP in reserpinized rat corpus striatum at dose 25 uM/kg; Inactive; type: functional, organism-based
Rattus norvegicus [31] = assay: The compound was tested in vivo for biochemical effect against the changes in different brain area levels of 5-HTP in reserpinized rat hemispheres (mainly cortex)at dose 25 uM/kg; Inactive; type: functional, organism-based
Rattus norvegicus [32] = assay: The compound was tested in vivo for biochemical effect against the changes in different brain area levels of DOPA in reserpinized rat corpus striatum at dose 25 uM/kg; Inactive; type: functional, organism-based
Rattus norvegicus [33] = assay: The compound was tested in vivo for biochemical effect against the changes in different brain area levels of DOPA in reserpinized rat limbic system at dose 25 uM/kg; Inactive; type: functional, organism-based
Rattus norvegicus [34] = assay: The compound was tested in vivo for biochemical effect against the changes in different brain area levels of DOPA in reserpinized rat hemispheres (mainly cortex)at does 25 uM/kg; Inactive; type: functional, organism-based
Rattus norvegicus [35] = assay: The compound was tested in vivo for biochemical effect against the changes in different brain area levels of 5-HTP in reserpinized rat limbic system at dose 25 uM/kg; Inactive; type: functional, organism-based
Rattus norvegicus [36] = assay: The compound was tested in vivo for biochemical effect against the changes in different brain area levels of DOPA in reserpinized rat hemispheres (mainly cortex)at dose 12.5 uM/kg; inactive; type: functional, organism-based; procedure, shortened: as §2
Rattus norvegicus [37] = assay: The compound was tested in vivo for biochemical effect against the changes in different brain area levels of DOPA in reserpinized rat limbic system at dose 12.5 uM/kg; inactive; type: functional, organism-based; procedure, shortened: as §2
Rattus norvegicus [38] = assay: The compound was tested in vivo for biochemical effect against the changes in different brain area levels of DOPA in reserpinized rat corpus striatum at dose 12.5 uM/kg; inactive; type: functional, organism-based; procedure, shortened: as §2

Chain of D(3) dopamine receptor (P19020 whole entry): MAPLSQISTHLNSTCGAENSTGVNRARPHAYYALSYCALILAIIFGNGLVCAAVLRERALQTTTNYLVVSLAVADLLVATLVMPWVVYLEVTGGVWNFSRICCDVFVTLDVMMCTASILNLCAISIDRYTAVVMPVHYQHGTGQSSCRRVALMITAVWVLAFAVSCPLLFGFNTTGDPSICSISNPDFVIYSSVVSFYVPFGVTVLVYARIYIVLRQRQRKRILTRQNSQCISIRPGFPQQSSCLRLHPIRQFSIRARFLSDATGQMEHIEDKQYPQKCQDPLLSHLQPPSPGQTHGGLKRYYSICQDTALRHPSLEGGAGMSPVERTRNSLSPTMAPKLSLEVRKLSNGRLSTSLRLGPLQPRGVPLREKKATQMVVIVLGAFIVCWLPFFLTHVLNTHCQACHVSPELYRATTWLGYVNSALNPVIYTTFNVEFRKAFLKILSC
Chain of 5-hydroxytryptamine receptor 1D (P28221 whole entry): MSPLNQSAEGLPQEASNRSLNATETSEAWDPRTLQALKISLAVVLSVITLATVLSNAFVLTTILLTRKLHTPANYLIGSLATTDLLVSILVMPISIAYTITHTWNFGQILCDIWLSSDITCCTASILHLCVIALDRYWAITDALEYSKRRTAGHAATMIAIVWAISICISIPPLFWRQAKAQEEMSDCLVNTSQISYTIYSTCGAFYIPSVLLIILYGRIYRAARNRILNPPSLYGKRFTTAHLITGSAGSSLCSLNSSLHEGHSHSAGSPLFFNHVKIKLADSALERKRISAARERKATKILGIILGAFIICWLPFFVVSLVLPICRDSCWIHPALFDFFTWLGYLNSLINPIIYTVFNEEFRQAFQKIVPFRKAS
T2 sequence (P28222 whole entry): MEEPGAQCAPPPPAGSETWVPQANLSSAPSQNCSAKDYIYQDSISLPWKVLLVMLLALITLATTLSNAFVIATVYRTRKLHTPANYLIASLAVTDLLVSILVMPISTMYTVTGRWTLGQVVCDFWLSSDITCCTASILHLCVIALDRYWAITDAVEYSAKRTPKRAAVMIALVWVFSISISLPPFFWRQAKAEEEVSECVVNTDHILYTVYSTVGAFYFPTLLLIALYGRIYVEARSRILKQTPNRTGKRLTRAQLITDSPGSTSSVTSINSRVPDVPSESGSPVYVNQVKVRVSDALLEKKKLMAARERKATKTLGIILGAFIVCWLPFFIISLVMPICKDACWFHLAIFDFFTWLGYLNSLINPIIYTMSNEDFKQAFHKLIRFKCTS
T1 sequence (P61169 whole entry): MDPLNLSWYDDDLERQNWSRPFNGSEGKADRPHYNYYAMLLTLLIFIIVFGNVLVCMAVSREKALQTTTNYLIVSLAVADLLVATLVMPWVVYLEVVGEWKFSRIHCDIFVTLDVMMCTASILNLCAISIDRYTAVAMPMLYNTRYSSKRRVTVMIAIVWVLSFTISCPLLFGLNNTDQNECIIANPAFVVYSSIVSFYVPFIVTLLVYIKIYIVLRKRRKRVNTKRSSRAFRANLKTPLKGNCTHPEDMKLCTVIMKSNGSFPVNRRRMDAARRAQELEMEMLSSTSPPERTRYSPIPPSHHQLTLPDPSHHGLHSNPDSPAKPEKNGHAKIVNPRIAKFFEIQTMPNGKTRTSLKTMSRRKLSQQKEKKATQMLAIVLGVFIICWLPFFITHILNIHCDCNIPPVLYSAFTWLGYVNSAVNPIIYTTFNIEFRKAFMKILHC
Chain of D(3) dopamine receptor (Rattus norvegicus) (P19020 whole entry): as the sequence (P19020 whole entry) above

SMILES	Ki (D(2) dopamine receptor [1]) [nM]	ED50 (Rattus norvegicus [3]) [µmol/kg]	Ki (D(3) dopamine receptor) [nM]	ED50 (Rattus norvegicus [4]) [µmol/kg]	ED50 (Rattus norvegicus [7]) [µmol/kg]	Ki [8] [nM]	Ki [9] [nM]	Ki (D(2) dopamine receptor [11]) [nM]	also measured
CCCN(CCCCN1C(=O)CC(C)(C)CC1=O)[C@@H]1CCc2ccc3[nH]cc(C=O)c3c2C1	62	2.98	154	4.63	3.78	5	119	–	ED50 (Rattus norvegicus [2]): inactive; ED50 (Rattus norvegicus [5]): inactive; ED50 (Rattus norvegicus [6]): inactive
CCCN(Cc1ccccc1)C1CCc2ccc3[nH]ccc3c2C1 (stereo not drawn)	–	6.87	43	6.72	7.58	192	4610	22	ED50 (Rattus norvegicus [10]): 8.1 µmol/kg; ED50 (Rattus norvegicus [12]): 8.77 µmol/kg; ED50 (Rattus norvegicus [13]): inactive
c1ccc(CCCNCC2CCc3ccc4[nH]ccc4c3C2)cc1 (stereo not drawn)	–	34	199	–	–	63	228	32	ED50 (Rattus norvegicus [14]): inactive; ED50 (Rattus norvegicus [15]): inactive; ED50 (Rattus norvegicus [16]): inactive; ED50 (Rattus norvegicus [17]): inactive
CCCN(CCCc1ccccc1)[C@@H]1CCc2ccc3[nH]cc(C=O)c3c2C1	5.8	0.43	19	0.75	–	0.9	14	–	ED50 (Rattus norvegicus [18]): Weak activity; ED50 (Rattus norvegicus [19]): inactive; ED50 (Rattus norvegicus [20]): Weak activity
c1cc2c3c(ccc2[nH]1)CCC(N1CCCC1)C3 (stereo not drawn)	–	0.066	–	0.051	0.092	77	–	94	inhibition [21]: < 45%; ED50 (Rattus norvegicus [10]): 1.57 µmol/kg; ED50 (Rattus norvegicus [22]): inactive; ED50 (Rattus norvegicus [12]): 3.26 µmol/kg; inhibition [23]: < 45%
CCCN(Cc1ccccc1)C1CCc2ccc3[nH]cc(C=O)c3c2C1 (stereo not drawn)	90	–	115	–	–	33	992	–	ED50 (Rattus norvegicus [24]): inactive; ED50 (Rattus norvegicus [25]): inactive; ED50 (Rattus norvegicus [26]): inactive; ED50 (Rattus norvegicus [27]): inactive; ED50 (Rattus norvegicus [28]): inactive; ED50 (Rattus norvegicus [29]): inactive
CCCN(CCCCN1C(=O)CC(C)(C)CC1=O)[C@H]1CCc2ccc3[nH]cc(C=O)c3c2C1	859	–	1270	–	–	250	1620	–	ED50 (Rattus norvegicus [30]): inactive; ED50 (Rattus norvegicus [31]): inactive; ED50 (Rattus norvegicus [32]): inactive; ED50 (Rattus norvegicus [33]): inactive; ED50 (Rattus norvegicus [34]): inactive; ED50 (Rattus norvegicus [35]): inactive
CCCN(CC(C)C)[C@@H]1CCc2ccc3[nH]ccc3c2C1	5.7	1.23	18	3.59	1.8	35	219	–	ED50 (Rattus norvegicus [36]): inactive; ED50 (Rattus norvegicus [37]): inactive; ED50 (Rattus norvegicus [38]): inactive
